Measurements reported in ChEMBL document CHEMBL1146375, “Synthetic studies on novel benzimidazolopeptides with antimicrobial, cytotoxic and anthelmintic potential” (2007).
Converted amounts (≈) assume the structure as drawn.

What was measured:
Bacillus subtilis [1] = assay: Antibacterial activity against Bacillus subtilis NCIM 2063 after 18 hrs by disc diffusion method; type: functional
Outline: (§1)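 Modified Kirby-Bauer disc diffusion. Plates inoculated with spore suspension (about 6 × 10⁴ spores mL^-1). Sterile 6 mm paper discs carried test samples at 10 mg mL^-1; ciprofloxacin disc as reference, DMF disc as negative control. Plates held 18 h at 37 °C. Inhibition zone diameters (mm) averaged over triplicate sets.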

Staphylococcus aureus [2] = assay: Antibacterial activity against Staphylococcus aureus NCIM 2079 after 18 hrs by disc diffusion method; type: functional; outline: as §1
Pseudomonas aeruginosa [3] = assay: Antibacterial activity against Pseudomonas aeruginosa NCIM 2034 after 18 hrs by disc diffusion method; type: functional; outline: as §1
Escherichia coli [4] = assay: Antibacterial activity against Escherichia coli NCIM 2065 after 18 hrs by disc diffusion method; type: functional; outline: as §1
Candida albicans [5] = assay: Antifungal activity against Candida albicans MUCC 29 after 48 hrs by disc diffusion method; type: functional
Outline: (§2)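 Agar well diffusion on plates inoculated with spore suspension in normal saline from cultures on Sabouraud's broth. Wells punched and loaded with test samples or griseofulvin at 10 mg mL^-1, with DMSO as negative control. Incubated 48 h at 37 °C.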

Microsporum audouinii [6] = assay: Antifungal activity against Microsporum audouinii MUCC 545 after 48 hrs by disc diffusion method; type: functional; outline: as §2
Trichophyton benhamiae [7] = assay: Antifungal activity against Trichophyton mentagrophytes MUCC 665 after 48 hrs by disc diffusion method; type: functional, Arthroderma benhamiae; outline: as §2
Aspergillus niger = assay: Antifungal activity against Aspergillus niger MUCC 177 after 48 hrs by disc diffusion method; type: functional; outline: as §2
Bacillus subtilis [8] = assay: Antibacterial activity against Bacillus subtilis NCIM 2063 after 18 hrs by tube dilution method; type: functional; conditions: NCIM 2063, 18 h
Outline: (§3)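 Tube dilution MIC. Stock diluted in sterile broth to seven concentrations from 200 to 3.1 […]. Each tube inoculated with one loopful of test bacterium and incubated 18 h at 37 °C. MIC read from presence or absence of growth.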

Staphylococcus aureus [9] = assay: Antibacterial activity against Staphylococcus aureus NCIM 2079 after 18 hrs by tube dilution method; type: functional; conditions: NCIM 2079, 18 h; outline: as §3
Pseudomonas aeruginosa [10] = assay: Antibacterial activity against Pseudomonas aeruginosa NCIM 2034 after 18 hrs by tube dilution method; type: functional; conditions: NCIM 2034, 18 h; outline: as §3
Escherichia coli [11] = assay: Antibacterial activity against Escherichia coli NCIM 2065 after 18 hrs by tube dilution method; type: functional; conditions: NCIM 2065, 18 h
Candida albicans [12] = assay: Antifungal activity against Candida albicans MUCC 29 after 48 hrs by tube dilution method; type: functional
Outline: (§4)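 Tube dilution MIC as for bacteria (seven concentrations, 200–3.1 […]), with DMSO in place of DMF. Tubes inoculated with fungal culture and incubated 48 h at 37 °C. MIC read from presence or absence of growth.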

Microsporum audouinii [13] = assay: Antifungal activity against Microsporum audouinii MUCC 545 after 48 hrs by tube dilution method; type: functional; outline: as §4
Trichophyton benhamiae [14] = assay: Antifungal activity against Trichophyton mentagrophytes MUCC 665 after 48 hrs by tube dilution method; type: functional, Arthroderma benhamiae; outline: as §4
Eudrilus [15] = assay: Anthelmintic activity against Eudrilus sp. assessed as mean paralyzing time; type: functional
Outline: (§5)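 Earthworms exposed to test suspensions at 2 mg mL^-1 (0.2% w/v), made by triturating compound with Tween 80 (0.5%) and distilled water, then mechanically stirred 30 min. Mebendazole suspension prepared alike as reference. Paralysis and death times recorded; death confirmed by no movement in 50 °C water. Means from triplicate sets.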

Eudrilus [16] = assay: Anthelmintic activity against Eudrilus sp. assessed as mean death time; type: functional
Outline: (§6)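 Earthworms exposed to test suspensions at 2 mg mL−1, prepared by triturating compound with Tween 80 (0.5%) and distilled water, stirring 30 min, then diluting to 0.2% w/v. Mebendazole suspension was made the same way. Death was confirmed by moving worms into 50 °C warm water and looking for movement. Mean death time (min) taken from triplicate sets.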

[17] = Growth inhibition of DLA cells at 500 ug/mL after 3 hrs; type: functional; conditions: Mus musculus
Outline: (§7)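 DLA and EAC cells passaged intraperitoneally in albino mice, harvested after 15–20 days and adjusted to 1 × 10⁶ cells/mL. Dilutions in Dulbecco's medium (500–31.25, some down to 3.91 µg/mL; 5-FU reference) mixed 1:1 with cells and held 3 h at 37 °C. Trypan blue exclusion gave % growth inhibition; CTC50 by graphical extrapolation.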

[18] = Growth inhibition of DLA cells at 250 ug/mL after 3 hrs; type: functional; conditions: Mus musculus; outline: as §7
[19] = Growth inhibition of DLA cells at 125 ug/mL after 3 hrs; type: functional; conditions: Mus musculus; outline: as §7
[20] = Growth inhibition of DLA cells at 62.5 ug/mL after 3 hrs; type: functional; conditions: Mus musculus; outline: as §7
[21] = Growth inhibition of DLA cells at 31.25 ug/mL after 3 hrs; type: functional; conditions: Mus musculus; outline: as §7
[22] = Growth inhibition of DLA cells after 3 hrs; type: functional; conditions: Mus musculus; outline: as §7
[23] = Growth inhibition of EAC cells at 500 ug/mL after 3 hrs; type: functional; conditions: Mus musculus, Ehrlich; outline: as §7
[24] = Growth inhibition of EAC cells at 250 ug/mL after 3 hrs; type: functional; conditions: Mus musculus, Ehrlich; outline: as §7
[25] = Growth inhibition of EAC cells at 125 ug/mL after 3 hrs; type: functional; conditions: Mus musculus, Ehrlich; outline: as §7
[26] = Growth inhibition of EAC cells at 62.5 ug/mL after 3 hrs; type: functional; conditions: Mus musculus, Ehrlich; outline: as §7
[27] = Growth inhibition of EAC cells at 31.25 ug/mL after 3 hrs; type: functional; conditions: Mus musculus, Ehrlich; outline: as §7
[28] = Growth inhibition of EAC cells after 3 hrs; type: functional; conditions: Mus musculus, Ehrlich; outline: as §7
[29] = Anthelmintic activity against Megascoplex konkanensis ICARBC 211 assessed as mean paralyzing time; type: functional; outline: as §5
[30] = Anthelmintic activity against Megascoplex konkanensis ICARBC 211 assessed as mean death time; type: functional; outline: as §5
Pontoscolex corethrurus [31] = assay: Anthelmintic activity against Pontoscolex corethrurus ICARBC 408 assessed as mean paralyzing time; type: functional; outline: as §5
Pontoscolex corethrurus [32] = assay: Anthelmintic activity against Pontoscolex corethrurus ICARBC 408 assessed as mean death time; type: functional; outline: as §6

Structure (SMILES) | inhibition zone (IZ) (Bacillus subtilis [1]) [mm] | inhibition zone (IZ) (Staphylococcus aureus [2]) [mm] | inhibition zone (IZ) (Pseudomonas aeruginosa [3]) [mm] | inhibition zone (IZ) (Escherichia coli [4]) [mm] | inhibition zone (IZ) (Candida albicans [5]) [mm] | inhibition zone (IZ) (Microsporum audouinii [6]) [mm] | inhibition zone (IZ) (Trichophyton benhamiae [7]) [mm] | inhibition zone (IZ) (Aspergillus niger) [mm] | MIC (Bacillus subtilis [8]) [µg/mL] | MIC (Staphylococcus aureus [9]) [µg/mL] | MIC (Pseudomonas aeruginosa [10]) [µg/mL] | MIC (Escherichia coli [11]) [µg/mL] | MIC (Candida albicans [12]) [µg/mL] | MIC (Microsporum audouinii [13]) [µg/mL] | MIC (Trichophyton benhamiae [14]) [µg/mL] | Time (Eudrilus [15]) [min] | Time (Eudrilus [16]) [min] | inhibition at 500 µg/mL [17] [%] | inhibition at 250 µg/mL [18] [%] | inhibition at 125 µg/mL [19] [%] | also measured
COC(=O)[C@H](CCCNC(=N)N[N+](=O)[O-])NC(=O)[C@@H]1CCCN1C(=O)c1cc(I)c(-c2nc3cc(C)c(C)cc3[nH]2)c(I)c1 | 17 | 12 | 27 | 18 | 23 | 10 | 12 | 14 | 6 (≈ 7.23 µM) | 12.5 (≈ 15.1 µM) | 6 (≈ 7.23 µM) | 12.5 (≈ 15.1 µM) | 6 (≈ 7.23 µM) | 25 (≈ 30.1 µM) | 6 (≈ 7.23 µM) | 19.43 | 30.02 | 84.2 | 68.4 | 52.6 | inhibition at 62.5 µg/mL [20]: 28.9%; inhibition at 31.25 µg/mL [21]: 15.8%; CC50 [22]: 114 µM; inhibition at 500 µg/mL [23]: 100%; inhibition at 250 µg/mL [24]: 100%; inhibition at 125 µg/mL [25]: 100%; inhibition at 62.5 µg/mL [26]: 35.7%; inhibition at 31.25 µg/mL [27]: 21.4%; CC50 [28]: 84.3 µM; TIME [29]: 0.299 h; TIME [30]: 0.439 h; Time (Pontoscolex corethrurus [31]): 22.77 min; Time (Pontoscolex corethrurus [32]): 34.45 min
O=C(O)[C@@H]1CCCN1C(=O)[C@@H]1CCCN1C(=O)[C@@H]1CCCN1C(=O)c1cc(-c2nc3ccc([N+](=O)[O-])cc3[nH]2)ccc1O | 14 | 11 | 28 | 17 | 24 | 13 | 17 | 17 | 6 (≈ 10.2 µM) | 12.5 (≈ 21.2 µM) | 6 (≈ 10.2 µM) | 25 (≈ 42.3 µM) | 6 (≈ 10.2 µM) | 6 (≈ 10.2 µM) | 12.5 (≈ 21.2 µM) | 26.54 | 37.23 | 65.8 | 52.6 | 47.4 | inhibition at 62.5 µg/mL [20]: 34.2%; inhibition at 31.25 µg/mL [21]: 18.4%; CC50 [22]: 332 µM; inhibition at 500 µg/mL [23]: 28.7%; inhibition at 250 µg/mL [24]: 21.4%; inhibition at 125 µg/mL [25]: 10.7%; inhibition at 62.5 µg/mL [26]: 7.14%; inhibition at 31.25 µg/mL [27]: 3.57%; CC50 [28]: > 847 µM; TIME [29]: 0.418 h; TIME [30]: 0.567 h; Time (Pontoscolex corethrurus [31]): 30.52 min; Time (Pontoscolex corethrurus [32]): 40.2 min
CC(C)[C@H](NC(=O)c1cc(-c2nc3ccc([N+](=O)[O-])cc3[nH]2)ccc1O)C(=O)N[C@@H](Cc1ccccc1)C(=O)N[C@@H](Cc1cnc[nH]1)C(=O)O | 13 | 11 | 24 | 16 | 19 | 12 | 13 | 19 | 6 (≈ 8.79 µM) | 12.5 (≈ 18.3 µM) | 12.5 (≈ 18.3 µM) | 12.5 (≈ 18.3 µM) | 6 (≈ 8.79 µM) | 12.5 (≈ 18.3 µM) | 6 (≈ 8.79 µM) | 11.55 | 21.72 | 42.1 | 28.9 | 26.3 | inhibition at 62.5 µg/mL [20]: 21%; inhibition at 31.25 µg/mL [21]: 10.5%; CC50 [22]: > 718 µM; inhibition at 500 µg/mL [23]: 10.7%; inhibition at 250 µg/mL [24]: 7.14%; inhibition at 125 µg/mL [25]: 7.14%; inhibition at 62.5 µg/mL [26]: 3.57%; inhibition at 31.25 µg/mL [27]: 3.57%; CC50 [28]: > 718 µM; TIME [29]: 0.174 h; TIME [30]: 0.326 h; Time (Pontoscolex corethrurus [31]): 11.87 min; Time (Pontoscolex corethrurus [32]): 22.79 min
